In ChEMBL document CHEMBL2146415, “Antibacterial activities of Groebke-Blackburn-Bienaymé-derived imidazo[1,2-a]pyridin-3-amines” (Bioorg Med Chem, 2012):
Values after ≈ are worked out from the molar mass of the structure shown. Active and inactive are the calls of the source. No cut-off for these calls is given here.

How the values were obtained:
Staphylococcus aureus [1] = test: Bacteriostatic activity against wild type Staphylococcus aureus ATCC 13709 by CLSI broth microdilution method; format: functional
How it was run: (§1)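 MIC was determined by CLSI broth microdilution in non-cation-supplemented Mueller-Hinton broth, using OD600 0.5 cultures diluted 10-fold and 2-fold compound dilutions, overnight at 37°C, A600 read-out.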

Staphylococcus aureus [2] = test: Bacteriostatic activity against wild type Staphylococcus aureus ATCC 13709 at 100 ug/mL by CLSI broth microdilution method; format: functional, organism-based
[3] = biological target: T1, Toll-like receptor 7 (Homo sapiens) (UniProt Q9NYK1); test: Agonist activity at human TLR7 expressed in HEK293 cells co-transfected with NF-kappaB/sAP gene assessed as induction of NF-kappaB activation up to 250 uM by reporter gene assay; format: functional, cell-based
T1 sequence (whole entry): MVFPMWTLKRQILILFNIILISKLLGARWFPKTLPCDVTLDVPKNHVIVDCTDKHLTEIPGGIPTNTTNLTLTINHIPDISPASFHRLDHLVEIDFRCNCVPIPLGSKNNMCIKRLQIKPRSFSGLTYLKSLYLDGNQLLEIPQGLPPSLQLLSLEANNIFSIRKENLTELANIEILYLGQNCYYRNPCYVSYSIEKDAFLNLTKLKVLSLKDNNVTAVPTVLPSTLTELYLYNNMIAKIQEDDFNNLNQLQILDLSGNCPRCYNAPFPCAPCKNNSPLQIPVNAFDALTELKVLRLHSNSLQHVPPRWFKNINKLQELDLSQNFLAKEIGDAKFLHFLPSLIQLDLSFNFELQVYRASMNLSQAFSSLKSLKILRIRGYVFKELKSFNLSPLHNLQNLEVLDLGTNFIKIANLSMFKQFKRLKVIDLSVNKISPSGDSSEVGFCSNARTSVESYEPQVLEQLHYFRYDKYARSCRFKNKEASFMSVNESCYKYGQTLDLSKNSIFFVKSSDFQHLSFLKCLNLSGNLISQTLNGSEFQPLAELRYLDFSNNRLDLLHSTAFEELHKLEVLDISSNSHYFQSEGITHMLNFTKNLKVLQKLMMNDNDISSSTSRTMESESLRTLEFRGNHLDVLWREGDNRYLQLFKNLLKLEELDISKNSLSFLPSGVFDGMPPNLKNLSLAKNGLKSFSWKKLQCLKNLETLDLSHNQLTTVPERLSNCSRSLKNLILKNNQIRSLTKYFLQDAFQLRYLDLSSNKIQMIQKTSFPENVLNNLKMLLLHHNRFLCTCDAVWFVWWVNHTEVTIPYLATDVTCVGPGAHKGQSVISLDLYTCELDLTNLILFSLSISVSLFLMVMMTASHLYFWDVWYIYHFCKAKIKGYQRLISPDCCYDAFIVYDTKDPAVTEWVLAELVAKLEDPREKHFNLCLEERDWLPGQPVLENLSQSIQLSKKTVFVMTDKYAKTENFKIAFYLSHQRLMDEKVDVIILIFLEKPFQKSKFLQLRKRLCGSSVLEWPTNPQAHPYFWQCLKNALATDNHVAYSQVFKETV

[4] = biological target: T1, Toll-like receptor 7 (Homo sapiens); test: Antagonist activity at TLR7 expressed in HEK293 cells co-transfected with NF-kappaB/sAP gene assessed as inhibition of gardiquimod-induced NF-kappaB activation up to 250 uM by reporter gene assay; format: functional, cell-based
Staphylococcus aureus [5] = test: Bacteriostatic activity against methicillin resistant Staphylococcus aureus ATCC 33591 by CLSI broth microdilution method; format: functional
Streptococcus pyogenes = test: Bacteriostatic activity against Streptococcus pyogenes clinical isolate by CLSI broth microdilution method; format: functional; how it was run: as §1
[6] = system: Staphylococcus epidermidis; test: Bacteriostatic activity against coagulase negative Staphylococcus epidermidis ATCC 35983 by CLSI broth microdilution method; format: functional; how it was run: as §1
Escherichia coli = test: Antibacterial activity against Escherichia coli ATCC 9637 in presence of 6.6 ug/mL polymyxin B […]; format: functional, organism-based
How it was run: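 Broth microdilution per CLSI. Mid-log cultures in non-cation-supplemented Mueller-Hinton broth were adjusted to OD600 0.5, diluted 10-fold, and added to equal volumes of 2-fold serially diluted compound. Plates were sealed and incubated overnight at 37°C, then read at A600. MIC was the lowest concentration inhibiting growth. Reference antibiotics were run alongside.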

Staphylococcus aureus [7] = test: Bactericidal activity against methicillin resistant Staphylococcus aureus ATCC 33591 by broth microdilution method; format: functional, organism-based
How it was run: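 MBC by microdilution subculture: 0.5 μL from each well of the parent MIC plate (MRSA ATCC 33591) diluted into 80 μL fresh Mueller-Hinton broth, incubated overnight at 37°C, absorbance read at 600 nm.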

[8] = Chemical stability in aqueous solution of the compound assessed as N-dealkylated compound formation after 2 weeks by LC-MS analysis; format: physicochemical; settings: buffer, 336 h

SMILES	MIC (Staphylococcus aureus [1])	Activity (Staphylococcus aureus [2])	Activity [3]	Activity [4]	further results
CC(C)(C)CC(C)(C)Nc1c(-c2cc3ccccc3c3ccccc23)nc2ccccn12	7.81 µg/mL (≈ 18.5 µM)	–	–	–	–
CC(C)(C)Nc1c(-c2c3ccccc3c(Cl)c3ccccc23)nc2ccccn12	7.81 µg/mL (≈ 19.5 µM)	–	–	–	–
c1ccc(Cc2nc3ccccn3c2NC2CCCCC2)cc1	–	inactive	inactive	inactive	–
CC(C)(C)CC(C)(C)Nc1c(-c2cc3cccc4ccc5cccc2c5c43)nc2ccccn12	15.6 µg/mL (≈ 35.1 µM)	–	–	–	–
c1ccc(Cc2nc3cnccn3c2NC2CCCCC2)cc1	–	inactive	inactive	inactive	–
Nc1c(-c2c3ccccc3cc3ccccc23)nc2ccccn12	–	inactive	–	–	–
CN(C)CCCNc1ccc2nc(-c3c4ccccc4cc4ccccc34)c(NC(C)(C)CC(C)(C)C)n2c1	3.91 µg/mL (≈ 7.49 µM)	–	–	–	–
c1ccc(CNc2c(-c3ccccc3)nc3ccccn23)cc1	–	inactive	inactive	inactive	–
c1ccc(-c2nc3ccccn3c2NC2CCCCC2)cc1	–	inactive	inactive	inactive	–
CC(C)(C)Nc1c(-c2cccc3ccccc23)nc2ccccn12	62.5 µg/mL (≈ 198 µM)	–	inactive	inactive	MIC (Staphylococcus aureus [5]): 31.2 µg/mL (≈ 99.1 µM); MIC (Streptococcus pyogenes): < 10 µg/mL
c1ccc2c(-c3nc4ncccn4c3NC3CCCCC3)c3ccccc3cc2c1	15.6 µg/mL (≈ 39.8 µM)	–	–	–	–
c1ccc(CNc2c(-c3c4ccccc4cc4ccccc34)nc3ccccn23)cc1	–	inactive	inactive	inactive	–
c1ccc2c(-c3nc4cnccn4c3NC3CCCCC3)cccc2c1	–	inactive	inactive	inactive	–
Nc1cccn2c(NC3CCCCC3)c(-c3c4ccccc4cc4ccccc34)nc12	15.6 µg/mL (≈ 38.4 µM)	–	–	–	–
CCCCCCCCN(CCCCCCCC)c1c(-c2c3ccccc3cc3ccccc23)nc2ccccn12	31.2 µg/mL (≈ 58.5 µM)	–	–	–	–
CCCCCNc1c(-c2c3ccccc3cc3ccccc23)nc2ccccn12	3.91 µg/mL (≈ 10.3 µM)	–	–	–	MIC (Staphylococcus aureus [5]): 7.81 µg/mL (≈ 20.6 µM)
Clc1nccn2c(NC3CCCCC3)c(-c3c4ccccc4cc4ccccc34)nc12	–	inactive	–	–	–
CC(C)(C)Nc1c(-c2c3ccccc3cc3ccccc23)nc2ccccn12	3.91 µg/mL (≈ 10.7 µM)	–	inactive	inactive	MIC [6]: 7.81 µg/mL (≈ 21.4 µM); MIC (Staphylococcus aureus [5]): 3.91 µg/mL (≈ 10.7 µM); Activity (Escherichia coli): inactive; MIC (Streptococcus pyogenes): < 10 µg/mL; Activity (Staphylococcus aureus [7]): inactive
c1ccc(CNc2c(Cc3ccccc3)nc3cnccn23)cc1	–	inactive	inactive	inactive	–
CC(C)(C)CC(C)(C)Nc1c(-c2c3ccccc3cc3ccccc23)nc2ccccn12	3.91 µg/mL (≈ 9.27 µM)	–	–	–	MIC (Staphylococcus aureus [5]): 3.91 µg/mL (≈ 9.27 µM); Activity (Staphylococcus aureus [7]): inactive
O=C(Nc1c(-c2c3ccccc3cc3ccccc23)nc2ccccn12)C(F)(F)F	62.5 µg/mL (≈ 154 µM)	–	–	–	–
c1ccc(CNc2c(Cc3ccccc3)nc3ccccn23)cc1	–	inactive	inactive	inactive	–
COc1ccc(Nc2c(-c3c4ccccc4cc4ccccc34)nc3ccccn23)cc1	–	inactive	–	–	–
CC(C)(C)CC(C)(C)Nc1c(-c2c3ccccc3c(Cl)c3ccccc23)nc2ccccn12	7.81 µg/mL (≈ 17.1 µM)	–	–	–	–
Cc1cccc(Cl)c1Nc1c(-c2c3ccccc3cc3ccccc23)nc2ccccn12	–	inactive	–	–	–
c1ccc(CNc2c(-c3cccc4ccccc34)nc3cnccn23)cc1	–	inactive	inactive	inactive	–

SMILES	MIC (Staphylococcus aureus [1])	Activity (Staphylococcus aureus [2])	Activity [3]	Activity [4]	further results
CN(C)CCCNc1c2ccccc2c(-c2nc3ccccn3c2NC(C)(C)CC(C)(C)C)c2ccccc12	3.91 µg/mL (≈ 7.49 µM)	–	–	–	–
c1ccc(CNc2c(-c3cccc4ccccc34)nc3ccccn23)cc1	15.6 µg/mL (≈ 44.7 µM)	–	inactive	inactive	–
CCCCNc1c(-c2c3ccccc3cc3ccccc23)nc2ccccn12	3.91 µg/mL (≈ 10.7 µM)	–	–	–	MIC (Staphylococcus aureus [5]): 7.81 µg/mL (≈ 21.4 µM)
CC(C)(C)Nc1c(-c2c3ccccc3c(NCCCCCCCCN)c3ccccc23)nc2ccccn12	7.81 µg/mL (≈ 15.4 µM)	–	–	–	MIC (Staphylococcus aureus [5]): 15.6 µg/mL (≈ 30.8 µM)
c1ccc(CNc2c(-c3c4ccccc4cc4ccccc34)nc3cnccn23)cc1	–	inactive	inactive	inactive	–
CC(C)(C)CC(C)(C)Nc1c(-c2c3ccccc3cc3ccccc23)nc2ccc(Br)cn12	15.6 µg/mL (≈ 31.2 µM)	–	–	–	–
c1ccc2c(-c3nc4ccccn4c3NC3CCCCC3)cccc2c1	7.81 µg/mL (≈ 22.9 µM)	–	inactive	inactive	MIC (Staphylococcus aureus [5]): 15.6 µg/mL (≈ 45.7 µM)
c1ccc(-c2nc3cnccn3c2NC2CCCCC2)cc1	–	inactive	inactive	inactive	–
CC(C)(C)Nc1c(Cc2ccccc2)nc2cnccn12	–	inactive	inactive	inactive	–
CN(C)CCCNc1c2ccccc2c(-c2nc3ccccn3c2NC(C)(C)CC(C)(C)C)c2ccccc12.Cl	–	–	–	–	Stability [8]: Unstable
c1ccc2c(-c3nc4ccccn4c3NC34CC5CC(CC(C5)C3)C4)c3ccccc3cc2c1	15.6 µg/mL (≈ 35.2 µM)	–	–	–	–
c1ccc2c(-c3nc4cnccn4c3NC3CCCCC3)c3ccccc3cc2c1	7.81 µg/mL (≈ 19.9 µM)	–	inactive	inactive	–
CC(C)(C)Nc1c(-c2ccccc2)nc2cnccn12	–	inactive	inactive	inactive	–
C[Si](C)(C)CNc1c(-c2c3ccccc3cc3ccccc23)nc2ccccn12	15.6 µg/mL (≈ 39.5 µM)	–	–	–	–
CC(C)(C)Nc1c(-c2c3ccccc3cc3ccccc23)nc2ccc(Br)cn12	15.6 µg/mL (≈ 35.2 µM)	–	–	–	–
CN(C)CCCNc1ccc2nc(-c3c4ccccc4cc4ccccc34)c(NC(C)(C)CC(C)(C)C)n2c1.Cl	–	–	–	–	Stability [8]: Unstable
c1ccc2c(-c3nc4ccccn4c3NC3CCCCC3)c3ccccc3cc2c1	3.91 µg/mL (≈ 9.99 µM)	–	inactive	inactive	MIC [6]: 7.81 µg/mL (≈ 19.9 µM); MIC (Staphylococcus aureus [5]): 3.91 µg/mL (≈ 9.99 µM); MIC (Streptococcus pyogenes): < 10 µg/mL
CC(C)(C)CC(C)(C)Nc1c(-c2ccc(-c3ccccc3)cc2)nc2ccccn12	–	inactive	–	–	–
CC(C)(C)Nc1c(-c2cccc3ccccc23)nc2cnccn12	–	inactive	inactive	inactive	–
CC(C)Nc1c(-c2c3ccccc3cc3ccccc23)nc2ccccn12	15.6 µg/mL (≈ 44.4 µM)	–	–	–	MIC (Staphylococcus aureus [5]): 15.6 µg/mL (≈ 44.4 µM)
CCCC(C)Nc1c(-c2c3ccccc3cc3ccccc23)nc2ccccn12 (configuration not stated)	7.81 µg/mL (≈ 20.6 µM)	–	–	–	MIC (Staphylococcus aureus [5]): 3.91 µg/mL (≈ 10.3 µM)
CCCCCCCCNc1c(-c2c3ccccc3cc3ccccc23)nc2ccccn12	7.81 µg/mL (≈ 18.5 µM)	–	–	–	–
CC(C)(C)Nc1c(-c2c3ccccc3cc3ccccc23)nc2cnccn12	–	inactive	inactive	inactive	–
c1ccc(CNc2c(-c3ccccc3)nc3cnccn23)cc1	–	inactive	inactive	inactive	–
CC(C)(C)Nc1c(-c2c3ccccc3cc3ccccc23)nc2ccc(NCCCCCCCCN)cn12	3.91 µg/mL (≈ 7.7 µM)	–	–	–	MIC (Staphylococcus aureus [5]): 7.81 µg/mL (≈ 15.4 µM)
CC(C)(C)Nc1c(Cc2ccccc2)nc2ccccn12	–	inactive	inactive	inactive	–
